Assay results from different studies.
Each line is one published result; the experiments were not run side by side.
Cell line: A549
Read-out: cell growth or viability

| Structure (SMILES) | technique | tested at | inhibition [%] |
| --- | --- | --- | --- |
| COc1ccc(-c2nc(NN=C3C(=O)Nc4ccc(Cl)cc43)c3ccccc3n2)cc1OC | – | 30 µM | 10.9 |
| O=C(CN1C(=O)/C(=C/c2ccncc2)SC1=S)Nc1ccccc1 | MTT | 10 µM | 25.9 |
| COc1ccc2c(c1)/C(=N/NC(=O)c1cc3ccccc3[nH]1)C(=O)N2 | – | 30 µM | 85.3 |
| COc1cc2ncnc(NN=C3C(=O)Nc4ccc(C)cc43)c2cc1OC | – | 30 µM | 20.5 |
| O=C(CN1C(=O)/C(=C/c2cccc(F)c2)SC1=S)Nc1ccccc1 | MTT | 10 µM | 26.1 |
| COc1cc(CNC(=O)C[C@H](C)CCC=C(C)C)ccc1OCc1cn(-c2ccc(Cl)cc2)nn1 | SRB | 10 µM | 55 |
| COc1cc2ncnc(NN=C3C(=O)Nc4ccc(F)cc43)c2cc1OC | – | 10 µM | 7.1 |
| CCN(CC)CCNC(=O)c1c(C)[nH]c(/C=C2\C(=O)Nc3ccc(F)cc32)c1C | – | 30 µM | 85.7 |
| O=C(CN1C(=O)/C(=C/c2ccc(O)cc2)SC1=S)Nc1ccccc1 | MTT | 10 µM | 29.6 |
| COc1ccc2c(c1)/C(=N/NC(=O)c1cc3ccccc3[nH]1)C(=O)N2C | – | 30 µM | 97.4 |
| COc1ccc2c(c1)C(=NNc1nc3ccccc3n(C)c1=O)C(=O)N2 | – | 30 µM | 85.9 |
| O=C(CN1C(=O)/C(=C/c2cccc([N+](=O)[O-])c2)SC1=S)Nc1ccccc1 | MTT | 10 µM | 22.2 |
| CN1C(=O)/C(=N\NC(=O)c2cc3ccccc3[nH]2)c2ccccc21 | – | 30 µM | 94.9 |
| COc1ccc(-c2nc(NN=C3C(=O)Nc4ccccc43)c3ccccc3n2)cc1OC | – | 30 µM | 58.6 |
| O=C1Nc2ccc(F)cc2/C1=N/NC(=O)c1cc2ccccc2[nH]1 | – | 30 µM | 6.9 |
| COc1cc2ncnc(NN=C3C(=O)Nc4ccc(Br)cc43)c2cc1OC | – | 10 µM | -4.3 |
| O=C(CN1C(=O)/C(=C/c2ccccc2Cl)SC1=S)Nc1ccccc1 | MTT | 10 µM | 20.5 |
| O=C1Nc2ccc(Cl)cc2/C1=N/NC(=O)c1cc2ccccc2[nH]1 | – | 30 µM | 60.6 |
| COc1cccc(/C=C2\SC(=S)N(CC(=O)Nc3ccccc3)C2=O)c1 | MTT | 10 µM | 25.7 |
| Cc1c(-c2cccc(C(F)(F)F)c2)sc2[nH]c(=O)n([C@H](C)c3cccc4ccccc34)c(=O)c12 | – | 10 µM | > 80 |
